Measured values: ChEMBL document CHEMBL1649109, “Antiparasitic activities and toxicities of individual enantiomers of the 8-aminoquinoline 8-[(4-amino-1-methylbutyl)amino]-6-methoxy-4-methyl-5-[3,4-dichlorophenoxy]quinoline succinate” (Antimicrob Agents Chemother, 2008)
The source made the active and inactive calls. The calls are words filed in the database; no cut-off is given here.

How the values were obtained:
Mus musculus = assay: Toxicity in Leishmania donovani HU3 infected mouse at 100 mg/kg/day, po treated for 5 days administered 7 days postinfection; format: organism-based; set-up: route oral; details: in vivo
Procedure, shortened: (§1)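 L. donovani HU3 amastigotes, 1 × 10^7 given IV to mice. From day 7 post-infection, dosed orally once daily for 5 days in 0.25% methylcellulose-10% ethanol; reference stibogluconate given SC. Mice killed at day 14 post-infection. Parasite burden counted on liver impression smears against untreated controls. ED50 from linear regression, with 95% confidence limits.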

Plasmodium berghei [1] = assay: Antimalarial activity Plasmodium berghei KBG-173 infected in Swiss(CD-1) mouse assessed as mean survival time at 2 mg/kg, po treated 2 day postinfection; format: functional
Procedure, shortened: (§2)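 CD-1 mice, 5 weeks old, male or female, groups of five, infected with 5 × 10^4 P. berghei KBG-173 parasitized erythrocytes. One 2 mg/kg oral dose given on a single day, from day −3 to +2 relative to inoculation. Controls untreated. Read-out is increase in mean survival time over controls and number alive at day +30.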

Plasmodium berghei [2] = assay: Antimalarial activity Plasmodium berghei KBG-173 infected in Swiss(CD-1) mouse assessed as mean survival time at 2 mg/kg, po treated 1 day postinfection; format: functional; procedure, shortened: as §2
Plasmodium berghei [3] = assay: Antimalarial activity Plasmodium berghei KBG-173 infected in Swiss(CD-1) mouse assessed as mean survival time at 2 mg/kg, po treated at day of infection; format: functional; procedure, shortened: as §2
Plasmodium berghei [4] = assay: Antimalarial activity Plasmodium berghei KBG-173 infected in Swiss(CD-1) mouse assessed as mean survival time at 2 mg/kg, po pretreated 2 days before infection; format: functional; procedure, shortened: as §2
Plasmodium berghei [5] = assay: Antimalarial activity Plasmodium berghei KBG-173 infected in Swiss(CD-1) mouse assessed as mean survival time at 2 mg/kg, po pretreated 3 days before infection; format: functional; procedure, shortened: as §2
Plasmodium berghei [6] = assay: Antimalarial activity Plasmodium berghei KBG-173 infected in Swiss(CD-1) mouse assessed as survival at 2 mg/kg, po treated 2 day postinfection measured on day 30; format: functional, organism-based; set-up: dose 2 mg/kg; procedure, shortened: as §2
Plasmodium berghei [7] = assay: Antimalarial activity Plasmodium berghei KBG-173 infected in Swiss(CD-1) mouse assessed as survival at 2 mg/kg, po treated 1 day postinfection measured on day 30; format: functional, organism-based; set-up: dose 2 mg/kg; procedure, shortened: as §2
Plasmodium berghei [8] = assay: Antimalarial activity Plasmodium berghei KBG-173 infected in Swiss(CD-1) mouse assessed as survival at 2 mg/kg, po treated at day of infection measured on day 30; format: functional, organism-based; set-up: dose 2 mg/kg; procedure, shortened: as §2
Plasmodium berghei [9] = assay: Antimalarial activity Plasmodium berghei KBG-173 infected in Swiss(CD-1) mouse assessed as survival at 2 mg/kg, po pretreated 2 days before infection measured on day 30; format: functional, organism-based; set-up: dose 2 mg/kg; procedure, shortened: as §2
Plasmodium berghei [10] = assay: Antimalarial activity against Plasmodium berghei KBG-173 infected in Swiss(CD-1) mouse assessed as reduction in parasitemia at 4 mg/kg/day, po treated for 3 days measured on day 6; format: functional; set-up: scale not given: the % may be the effect or the level left
Procedure, shortened: (§3)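 CD-1 mice, 5 weeks old, male or female, groups of five, infected with 5 × 10^4 P. berghei KBG-173 parasitized erythrocytes. Drug in 0.5% hydroxyethylcellulose/0.1% Tween 80, given orally once daily on days 3, 4 and 5 post-infection. Parasitemia from blood films on day +6. Read-out also includes increase in mean survival time over controls and survivors at day +34.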

Plasmodium berghei [11] = assay: Antimalarial activity against Plasmodium berghei KBG-173 infected in Swiss(CD-1) mouse assessed as mean survival time at 0.25 mg/kg/day, po treated for 3 days; format: functional; procedure, shortened: as §3
Plasmodium berghei [12] = assay: Antimalarial activity against Plasmodium berghei KBG-173 infected in Swiss(CD-1) mouse assessed as mean survival time at 1 mg/kg/day, po treated for 3 days; format: functional; procedure, shortened: as §3
Plasmodium berghei [13] = assay: Antimalarial activity against Plasmodium berghei KBG-173 infected in Swiss(CD-1) mouse assessed as mean survival time at 4 mg/kg/day, po treated for 3 days; format: functional; procedure, shortened: as §3
Plasmodium berghei [14] = assay: Antimalarial activity against Plasmodium berghei KBG-173 infected in Swiss(CD-1) mouse assessed as survival at 0.25 mg/kg/day, po treated for 3 days measured on day 34; format: functional, organism-based; procedure, shortened: as §3
Plasmodium berghei [15] = assay: Antimalarial activity against Plasmodium berghei KBG-173 infected in Swiss(CD-1) mouse assessed as survival at 1 mg/kg/day, po treated for 3 days measured on day 34; format: functional, organism-based; procedure, shortened: as §3
Plasmodium berghei [16] = assay: Antimalarial activity against Plasmodium berghei KBG-173 infected in Swiss(CD-1) mouse assessed as survival at 4 mg/kg/day, po treated for 3 days measured on day 34; format: functional, organism-based; procedure, shortened: as §3
Pneumocystis carinii [17] = assay: Antimicrobial activity against Pneumocystis carinii infected BALB/c mouse at 5 mg/kg/day, po after 21 days administered 4 weeks postinfection by Giemsa staining method; format: functional, organism-based
Procedure, shortened: (§4)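 Female BALB/c mice, 6-8 weeks, immunosuppressed with dexamethasone […] in drinking water, then inoculated transtracheally with 10^6 P. carinii. From 4 weeks post-inoculation, drug given in drinking water for 3 weeks, 10 mice/group, intake monitored. Lung impression smears stained with Giemsa or methenamine silver, read blinded. Graded 0-5 on a log scale; group mean ± SE.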

Pneumocystis carinii [18] = assay: Antimicrobial activity against Pneumocystis carinii infected BALB/c mouse at 1 mg/kg/day, po after 21 days administered 4 weeks postinfection by Giemsa staining method; format: functional, organism-based; procedure, shortened: as §4
Pneumocystis carinii [19] = assay: Antimicrobial activity against Pneumocystis carinii infected BALB/c mouse at 0.25 mg/kg/day, po after 21 days administered 4 weeks postinfection by Giemsa staining method; format: functional, organism-based; procedure, shortened: as §4
Pneumocystis carinii [20] = assay: Antimicrobial activity against Pneumocystis carinii infected BALB/c mouse at 5 mg/kg/day, po after 21 days administered 4 weeks postinfection by methenamine silver nitrate staining method; format: functional, organism-based; procedure, shortened: as §4
Pneumocystis carinii [21] = assay: Antimicrobial activity against Pneumocystis carinii infected BALB/c mouse at 1 mg/kg/day, po after 21 days administered 4 weeks postinfection by methenamine silver nitrate staining method; format: functional, organism-based; procedure, shortened: as §4
Pneumocystis carinii [22] = assay: Antimicrobial activity against Pneumocystis carinii infected BALB/c mouse at 0.25 mg/kg/day, po after 21 days administered 4 weeks postinfection by methenamine silver nitrate staining method; format: functional, organism-based; procedure, shortened: as §4
Canis familiaris [23] = assay: Toxicity in Beagle dog assessed as increase in methemoglobin level at 1.91 mg/kg/day, po; format: organism-based, Canis lupus familiaris; set-up: route oral; details: in vivo
Procedure, shortened: (§5)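 Beagle dogs, one male and one female per enantiomer, given 0.64 mg/kg/day (0.5 mg/kg base) orally for 4 days. After a 5-week washout the same dogs received 1.91 mg/kg/day for 4 days. Methemoglobin sampled from days −6 to 36. Each dog's values are mean of duplicate determinations.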

Canis familiaris [24] = assay: Toxicity in Beagle dog assessed as increase in methemoglobin level at 1.91 mg/kg/day, po after 2 days; format: organism-based, Canis lupus familiaris; set-up: route oral; details: in vivo, 48 h; procedure, shortened: as §5
Canis familiaris [25] = assay: Toxicity in Beagle dog assessed as increase in methemoglobin level at 1.91 mg/kg/day, po after 6 days; format: organism-based, Canis lupus familiaris; set-up: route oral; details: in vivo, 144 h; procedure, shortened: as §5
Canis familiaris [26] = assay: Toxicity in Beagle dog assessed as increase in methemoglobin level at 1.91 mg/kg/day, po after 8 days; format: organism-based, Canis lupus familiaris; set-up: route oral; details: in vivo, 192 h; procedure, shortened: as §5
Plasmodium berghei [27] = assay: Antimalarial activity Plasmodium berghei KBG-173 infected in Swiss(CD-1) mouse assessed as survival at 2 mg/kg, po pretreated 1 day before infection measured on day 30; format: functional, organism-based; set-up: dose 2 mg/kg; procedure, shortened: as §2
Leishmania donovani [28] = assay: Antileishmanial activity against Leishmania donovani HU3 infected in mouse assessed as inhibition of parasites in liver at 10 mg/kg/day, po treated for 5 days administered 7 days postinfection measured after 14 days post-infection; format: functional; procedure, shortened: as §1
Leishmania donovani [29] = assay: Antileishmanial activity against Leishmania donovani HU3 infected in mouse assessed as inhibition of parasites in liver at 5 mg/kg/day, po treated for 5 days administered 7 days postinfection measured after 14 days post-infection; format: functional; procedure, shortened: as §1
Leishmania donovani [30] = assay: Antileishmanial activity against Leishmania donovani HU3 infected in mouse assessed as inhibition of parasites in liver at 0.4 mg/kg/day, po treated for 5 days administered 7 days postinfection measured after 14 days post-infection; format: functional; procedure, shortened: as §1
Plasmodium berghei [31] = assay: Antimalarial activity against Plasmodium berghei KBG-173 infected in Swiss(CD-1) mouse assessed as parasitemia at 1 mg/kg/day, po treated for 3 days measured on day 6
Plasmodium berghei [32] = assay: Antimalarial activity against Plasmodium berghei KBG-173 infected in Swiss(CD-1) mouse assessed as parasitemia at 0.25 mg/kg/day, po treated for 3 days measured on day 6
Plasmodium berghei [33] = assay: Antimalarial activity Plasmodium berghei KBG-173 infected in Swiss(CD-1) mouse assessed as increase in mean survival time over control at 2 mg/kg, po pretreated 1 day before infection

How did the Activity (Mus musculus) turn out when `COc1cc(N[C@@H](C)CCCN)c2nccc(C)c2c1Oc1ccc(Cl)c(Cl)c1.O=C(O)CCC(=O)O` was run?
Its Activity is “Toxic”.

What about the MST (Plasmodium berghei [1]) of the same compound?
Its MST is 1.2 days.

What about the MST (Plasmodium berghei [2]) of the same compound?
The MST was 0 days.

And the MST (Plasmodium berghei [3])?
Its MST is 3.4 days.

And the MST (Plasmodium berghei [4])?
The MST was 0 days.

What about the MST (Plasmodium berghei [5]) of the same compound?
The MST was 0 days.

What about the Activity (Plasmodium berghei [6]) of the same compound?
The Activity was “Active”.

And the Activity (Plasmodium berghei [7])?
Its Activity is “Active”.

What about the Activity (Plasmodium berghei [8]) of the same compound?
Its Activity is “Active”.

And the Activity (Plasmodium berghei [9])?
Its Activity is “Active”.

And the Activity (Plasmodium berghei [10])?
The Activity was 1.1%.

And the MST (Plasmodium berghei [11])?
The MST was 0 days.

What about the MST (Plasmodium berghei [12]) of the same compound?
The MST was 6 days.

What about the MST (Plasmodium berghei [13]) of the same compound?
The MST was 11 days.

What about the Activity (Plasmodium berghei [14]) of the same compound?
Its Activity is “Active”.

And the Activity (Plasmodium berghei [15])?
The Activity was “Active”.

What about the Activity (Plasmodium berghei [16]) of the same compound?
The Activity was “Active”.

What about the Activity (Pneumocystis carinii [17]) of the same compound?
Its Activity is “Active”.

And the Activity (Pneumocystis carinii [18])?
Its Activity is “Active”.

And the Activity (Pneumocystis carinii [19])?
The Activity was “Active”.

And the Activity (Pneumocystis carinii [20])?
Its Activity is “Active”.

What about the Activity (Pneumocystis carinii [21]) of the same compound?
Its Activity is “Active”.

And the Activity (Pneumocystis carinii [22])?
The Activity was “Active”.

And the Activity (Canis familiaris [23])?
Its Activity is “Toxic”.

What about the Activity (Canis familiaris [24]) of the same compound?
Its Activity is “Toxic”.

What about the Activity (Canis familiaris [25]) of the same compound?
Its Activity is “Toxic”.

What about the Activity (Canis familiaris [26]) of the same compound?
Its Activity is “Toxic”.

And the Activity (Plasmodium berghei [27])?
The Activity was “Active”.

And the inhibition in vivo at 10 mg/kg/day (Leishmania donovani [28])?
The inhibition in vivo at 10 mg/kg/day was 99.6%.

What about the inhibition in vivo at 5 mg/kg/day (Leishmania donovani [29]) of the same compound?
The inhibition in vivo at 5 mg/kg/day was 65%.

And the inhibition in vivo at 0.4 mg/kg/day (Leishmania donovani [30])?
The inhibition in vivo at 0.4 mg/kg/day was 41.2%.

And the Activity (Plasmodium berghei [31])?
The Activity was 27.4%.

What about the Activity (Plasmodium berghei [32]) of the same compound?
Its Activity is 28.2%.

What about the ΔMST (Plasmodium berghei [33]) of the same compound?
Its ΔMST is 0.6 days.
